Consider ten compounds from ChEMBL document CHEMBL1122518, “N-benzylpiperazino derivatives of 3-nitro-4-hydroxycoumarin with H1 antihistamine and mast cell stabilizing properties” (J Med Chem, 1984).

The source made the active and inactive calls. The rule behind the calls is not given here. A value given as a limit tells only on which side of the number the result lay.

The species named for experiment [1] is Rattus norvegicus. In words: Ability to inhibit the release of extravasated dye in the rat peritoneal fluids by 50%. The class given is functional, organism-based. An outline of the steps:
(§1)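 Rats sensitized ip with 2 mL of 1:5 rat antiserum in isotonic saline. 2 h later, 0.3 mL 5% Pontamine Sky Blue given iv, then after 30 s ip challenge with 5 mL Tyrode (heparin 50 μg/mL, ovalbumin 0.4 mg/mL). Compound ip in 1 mL saline 30 s before antigen; dose expressed as concentration in the 6 mL injected. Peritoneal fluid collected 5 min post-challenge.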

The species entered for experiment [2] is Rattus norvegicus. In words: Ability to inhibit the release of histamine in the rat peritoneal fluids by 50%. It is filed as functional, organism-based. An outline of the steps: as §1
Experiment [3] concerns the target Histamine H1 receptor (Cavia porcellus) (UniProt P31389). Put plainly: H1-antihistamine activity on guinea pig ileum; Inactive. The class given is functional, tissue-based. An outline of the steps: (§2)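 Isolated guinea pig ileum under about 1 g tension, isotonic recording, histamine contractions. Method a: histamine curves repeated at rising antagonist levels in Tyrode; pA2 from a Schild plot of log(CR−1). Methods b/c: antagonist given 10 min (b) or 30 s (c) before double the ~50%-response histamine dose.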

In a further experiment the target is Histamine H1 receptor (Cavia porcellus, UniProt P31389). In words: H1-antihistamine activity on guinea pig ileum. It is filed as functional, tissue-based. Conditions: read-out: pA2 (converted). A digest of the protocol:
as §2

Chain of Histamine H1 receptor (P31389 whole entry): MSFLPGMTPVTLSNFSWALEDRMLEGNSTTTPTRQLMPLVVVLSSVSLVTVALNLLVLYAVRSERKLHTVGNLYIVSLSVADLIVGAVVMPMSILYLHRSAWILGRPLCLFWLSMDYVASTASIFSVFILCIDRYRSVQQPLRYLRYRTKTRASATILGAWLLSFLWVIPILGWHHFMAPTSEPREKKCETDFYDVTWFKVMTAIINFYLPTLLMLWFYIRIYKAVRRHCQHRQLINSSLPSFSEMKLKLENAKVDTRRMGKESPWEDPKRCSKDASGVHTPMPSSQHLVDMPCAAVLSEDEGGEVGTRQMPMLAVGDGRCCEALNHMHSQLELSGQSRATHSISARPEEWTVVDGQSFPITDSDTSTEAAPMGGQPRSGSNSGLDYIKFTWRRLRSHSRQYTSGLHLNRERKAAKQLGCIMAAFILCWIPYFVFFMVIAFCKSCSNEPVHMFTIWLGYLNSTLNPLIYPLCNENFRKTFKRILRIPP
Chain of Histamine H1 receptor (Cavia porcellus) (P31389 whole entry): as above

The IC50 is the midpoint of a concentration-inhibition curve. A lower IC50 goes with higher potency. Regarding `O=c1oc2cc(OCCCN3CCN(Cc4ccccc4)CC3)ccc2c(O)c1[N+](=O)[O-]`, the IC50 in the experiment listed under Rattus norvegicus [1] was over 200 µM; in the experiment listed under Rattus norvegicus [2], 28 µM.

Take `CCCc1c(OCC(O)CN2CCN(Cc3ccc(Cl)cc3)CC2)ccc2c(O)c([N+](=O)[O-])c(=O)oc12` (stereo not drawn): the IC50 is 16 µM in the experiment listed under Rattus norvegicus [1] and 2.6 µM in the experiment listed under Rattus norvegicus [2].

For the compound `O=c1oc2cc(CN3CCN(Cc4ccc(Cl)cc4)CC3)ccc2c(O)c1[N+](=O)[O-]`, the IC50 in the experiment filed under Rattus norvegicus [1] was 83 µM; in the experiment listed under Rattus norvegicus [2], 14 µM.

Turning to `O=C(O)c1cc(=O)c2c(OCC(O)COc3cccc4oc(C(=O)O)cc(=O)c34)cccc2o1` [CROMOLYN SODIUM], in experiment [3], the pA2 entry was “inactive”. The values for the IC50 in the experiment filed under Rattus norvegicus [1] and in the experiment filed under Rattus norvegicus [2] were 5.8 µM and 0.74 µM, respectively.

`O=c1oc2cc(OCC(O)CN3CCN(Cc4ccc(Cl)cc4)CC3)ccc2c(O)c1[N+](=O)[O-]` (stereo not drawn): the IC50 was 20 µM in the experiment listed under Rattus norvegicus [1] and under 2 µM in the experiment listed under Rattus norvegicus [2].

On to `CN1CCC(=C2c3ccccc3CC(=O)c3sccc32)CC1` [KETOTIFEN], for which the values for the IC50 in the experiment filed under Rattus norvegicus [1] and in the experiment listed under Rattus norvegicus [2] were 9.1 µM and over 200 µM, respectively.

On to `CN1CCN(CCCOc2ccc3c(O)c([N+](=O)[O-])c(=O)oc3c2)CC1`, for which the Kb at Histamine H1 receptor was 100 µM. The IC50 in the experiment listed under Rattus norvegicus [1] is 13 µM; in the experiment filed under Rattus norvegicus [2], under 2 µM.

`O=c1oc2cc(OCCCN3CCN(Cc4ccc(Cl)cc4)CC3)ccc2c(O)c1[N+](=O)[O-]`: on Histamine H1 receptor, the Kb is 0.001 µM. Besides, the results for the IC50 in the experiment filed under Rattus norvegicus [1] and in the experiment filed under Rattus norvegicus [2] were 5.8 µM and 1.9 µM, respectively.

Take `COc1ccc(CN(CCN(C)C)c2ccccn2)cc1` [PYRILAMINE]: the IC50 was 29 µM in the experiment filed under Rattus norvegicus [1] and over 200 µM in the experiment listed under Rattus norvegicus [2].

As to `O=c1oc2cc(OCCN3CCN(Cc4ccc(Cl)cc4)CC3)ccc2c(O)c1[N+](=O)[O-]`, at Histamine H1 receptor, the Kb was 0.158 µM. In addition, the IC50 in the experiment filed under Rattus norvegicus [1] is 100 µM.
